From ChEMBL document CHEMBL3621116, “Benzimidazole Derivatives as Potent JAK1-Selective Inhibitors” (J Med Chem, 2015) come the findings set out here.

Active and inactive are the calls of the source.

Data set [1] deals with T1, Tyrosine-protein kinase JAK2 (Homo sapiens, UniProt O60674). Nature of the data set: Inhibition of JAK2 (unknown origin).
Data set [2] deals with T2, Tyrosine-protein kinase JAK1 (Homo sapiens, UniProt P23458). In words: Inhibition of JAK1 (unknown origin) using 87 uM of ATP and Tyr6 peptide by Z'-LYTE kinase assay.
T2 sequence (P23458 whole entry): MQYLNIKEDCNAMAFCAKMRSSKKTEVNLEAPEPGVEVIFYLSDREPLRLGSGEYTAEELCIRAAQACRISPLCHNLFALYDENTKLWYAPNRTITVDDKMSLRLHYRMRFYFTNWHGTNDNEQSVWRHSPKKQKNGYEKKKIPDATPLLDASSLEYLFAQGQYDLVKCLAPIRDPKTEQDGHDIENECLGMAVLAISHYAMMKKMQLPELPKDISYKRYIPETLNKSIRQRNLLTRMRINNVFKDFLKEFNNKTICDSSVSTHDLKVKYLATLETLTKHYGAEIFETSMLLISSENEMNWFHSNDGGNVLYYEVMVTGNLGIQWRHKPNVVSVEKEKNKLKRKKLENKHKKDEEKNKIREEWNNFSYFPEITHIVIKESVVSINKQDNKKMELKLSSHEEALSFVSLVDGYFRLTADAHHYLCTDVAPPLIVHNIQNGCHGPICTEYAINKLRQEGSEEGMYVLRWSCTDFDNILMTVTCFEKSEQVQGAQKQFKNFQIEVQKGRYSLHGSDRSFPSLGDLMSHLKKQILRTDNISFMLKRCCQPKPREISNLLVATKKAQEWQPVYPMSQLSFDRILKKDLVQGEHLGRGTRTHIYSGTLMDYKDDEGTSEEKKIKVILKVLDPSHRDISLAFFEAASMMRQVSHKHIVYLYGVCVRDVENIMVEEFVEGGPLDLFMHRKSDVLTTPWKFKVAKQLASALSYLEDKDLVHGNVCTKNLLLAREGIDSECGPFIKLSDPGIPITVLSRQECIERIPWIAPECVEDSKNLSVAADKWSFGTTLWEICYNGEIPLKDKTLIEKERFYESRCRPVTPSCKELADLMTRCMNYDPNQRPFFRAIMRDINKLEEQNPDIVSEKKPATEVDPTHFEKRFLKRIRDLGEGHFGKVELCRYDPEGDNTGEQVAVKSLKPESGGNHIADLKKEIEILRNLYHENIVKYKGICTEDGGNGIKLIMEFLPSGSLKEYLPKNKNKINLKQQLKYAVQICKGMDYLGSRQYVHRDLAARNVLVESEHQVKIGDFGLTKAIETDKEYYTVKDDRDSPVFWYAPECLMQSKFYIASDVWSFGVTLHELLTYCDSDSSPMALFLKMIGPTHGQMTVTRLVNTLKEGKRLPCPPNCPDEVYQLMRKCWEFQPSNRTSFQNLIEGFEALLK
For data set [3], the target named is T1, Tyrosine-protein kinase JAK2. In words: Inhibition of JAK2 (unknown origin) using 35 uM of ATP and Tyr6 peptide by Z'-LYTE kinase assay.
The target in data set [4] is T3, Tyrosine-protein kinase JAK3 (Homo sapiens, UniProt P52333).
T3 sequence (P52333 whole entry): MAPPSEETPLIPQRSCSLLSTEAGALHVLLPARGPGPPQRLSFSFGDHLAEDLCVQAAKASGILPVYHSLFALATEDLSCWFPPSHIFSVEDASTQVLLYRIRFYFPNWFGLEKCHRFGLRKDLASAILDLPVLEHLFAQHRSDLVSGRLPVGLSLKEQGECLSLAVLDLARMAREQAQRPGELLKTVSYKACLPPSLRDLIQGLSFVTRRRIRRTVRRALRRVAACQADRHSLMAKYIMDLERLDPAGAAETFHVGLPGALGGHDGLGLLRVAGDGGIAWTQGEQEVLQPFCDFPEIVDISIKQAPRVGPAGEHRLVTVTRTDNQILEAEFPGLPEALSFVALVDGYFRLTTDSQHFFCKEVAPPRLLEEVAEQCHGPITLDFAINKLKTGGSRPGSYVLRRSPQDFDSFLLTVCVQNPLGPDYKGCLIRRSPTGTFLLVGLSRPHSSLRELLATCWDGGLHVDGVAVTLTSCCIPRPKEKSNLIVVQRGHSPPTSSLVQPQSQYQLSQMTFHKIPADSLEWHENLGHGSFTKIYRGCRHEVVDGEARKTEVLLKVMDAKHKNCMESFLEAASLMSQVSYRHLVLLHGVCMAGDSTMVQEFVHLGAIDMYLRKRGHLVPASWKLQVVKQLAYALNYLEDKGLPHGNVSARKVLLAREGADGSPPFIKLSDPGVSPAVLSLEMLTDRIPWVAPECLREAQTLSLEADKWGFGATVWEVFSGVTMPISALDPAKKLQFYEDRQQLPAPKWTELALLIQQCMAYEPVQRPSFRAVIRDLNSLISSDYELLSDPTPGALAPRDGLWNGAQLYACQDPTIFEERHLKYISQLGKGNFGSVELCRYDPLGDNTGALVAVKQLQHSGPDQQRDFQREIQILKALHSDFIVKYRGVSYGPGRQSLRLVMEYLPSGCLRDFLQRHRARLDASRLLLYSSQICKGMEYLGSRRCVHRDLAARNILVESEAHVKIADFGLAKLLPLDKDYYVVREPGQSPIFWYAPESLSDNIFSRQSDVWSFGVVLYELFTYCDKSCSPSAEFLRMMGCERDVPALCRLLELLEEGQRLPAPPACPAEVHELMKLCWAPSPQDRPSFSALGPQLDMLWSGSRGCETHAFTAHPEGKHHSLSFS
Nature of the data set: Inhibition of JAK3 (unknown origin) using 16 uM of ATP and Tyr6 peptide by Z'-LYTE kinase assay.

Data set [5] concerns the target T4, Non-receptor tyrosine-protein kinase TYK2 (Homo sapiens, UniProt P29597). Nature of the data set: Inhibition of Tyk2 (unknown origin) using 25 uM of ATP and Tyr3 peptide by Z'-LYTE kinase assay.
Data set [6] is filed under the species Homo sapiens. Nature of the data set: Selectivity ratio of IC50 for JAK2 (unknown origin) using 35 uM of ATP and Tyr6 peptide to IC50 for JAK1 (unknown origin) using 87 uM of ATP and Tyr6 peptide. In short, it runs like this: (§1)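 JAK1 selectivity taken as IC50 against JAK2 or JAK3 divided by IC50 against JAK1. […] IC50s are means ± SD of three independent experiments.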

The species named for data set [7] is Homo sapiens. Nature of the data set: Selectivity ratio of IC50 for JAK3 (unknown origin) using 16 uM of ATP and Tyr6 peptide to IC50 for JAK1 (unknown origin) using 87 uM of ATP and Tyr6 peptide. The essentials:
as §1

The species named for data set [8] is Homo sapiens. In words: Selectivity ratio of IC50 for JAK2 (unknown origin) to IC50 for JAK1 (unknown origin) by cell based assay.
Data set [9] can be described thus: Permeability of the compound by PAMPA. The conditions noted are these: read-out: permeability. The format is physicochemical. (In general: PAMPA measures passive passage across an artificial lipid membrane.)
A short description of data set [10]: Oral bioavailability in Sprague-Dawley rat at 10 mg/kg. The format is ADME, organism-based. The conditions noted are these: in vivo.
A short description of data set [11]: Volume of distribution at steady state in Sprague-Dawley rat at 5 mg/kg, iv. The conditions noted are these: in vivo, read-out: Vdss. The format is ADME, organism-based. In short, it runs like this: (§2)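 Rats dosed intravenously. Steady-state volume of distribution, systemic plasma clearance and plasma half-life derived from plasma concentration data.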
Data set [12] in a line: Plasma clearance in Sprague-Dawley rat at 5 mg/kg, iv. The format is ADME, organism-based. In short, it runs like this:
as §2

Data set [13] in a line: Half life in Sprague-Dawley rat at 5 mg/kg, iv. The format is ADME, organism-based. The conditions noted are these: in vivo. The essentials:
as §2

The target in data set [14] is T1, Tyrosine-protein kinase JAK2. In words: Inhibition of JAK2 in human A431 cells assessed as erythropoietin-induced STAT5 phosphorylation at 0.001 to 10 uM after 2 hrs by ELISA. The format is cell-based. The conditions noted are these: A-431. On the technique in general: ELISA stands for enzyme-linked immunosorbent assay.
Data set [15] concerns the target T2, Tyrosine-protein kinase JAK1. In words: Inhibition of JAK1 (unknown origin) using 1 mM of ATP and Tyr6 peptide by Z'-LYTE kinase assay.
Data set [16] has as its target T1, Tyrosine-protein kinase JAK2. Nature of the data set: Inhibition of JAK2 (unknown origin) using 1 mM of ATP and Tyr6 peptide by Z'-LYTE kinase assay.
Data set [17] addresses T3, Tyrosine-protein kinase JAK3. In words: Inhibition of JAK3 (unknown origin) using 1 mM of ATP and Tyr6 peptide by Z'-LYTE kinase assay.
Data set [18] has as its target T4, Non-receptor tyrosine-protein kinase TYK2. In words: Inhibition of Tyk2 (unknown origin) using 1 mM of ATP and Tyr3 peptide by Z'-LYTE kinase assay.
The target in data set [19] is T2, Tyrosine-protein kinase JAK1. The conditions noted are these: A-431, 0.001 to 10 uM.

T4 sequence (P29597 whole entry): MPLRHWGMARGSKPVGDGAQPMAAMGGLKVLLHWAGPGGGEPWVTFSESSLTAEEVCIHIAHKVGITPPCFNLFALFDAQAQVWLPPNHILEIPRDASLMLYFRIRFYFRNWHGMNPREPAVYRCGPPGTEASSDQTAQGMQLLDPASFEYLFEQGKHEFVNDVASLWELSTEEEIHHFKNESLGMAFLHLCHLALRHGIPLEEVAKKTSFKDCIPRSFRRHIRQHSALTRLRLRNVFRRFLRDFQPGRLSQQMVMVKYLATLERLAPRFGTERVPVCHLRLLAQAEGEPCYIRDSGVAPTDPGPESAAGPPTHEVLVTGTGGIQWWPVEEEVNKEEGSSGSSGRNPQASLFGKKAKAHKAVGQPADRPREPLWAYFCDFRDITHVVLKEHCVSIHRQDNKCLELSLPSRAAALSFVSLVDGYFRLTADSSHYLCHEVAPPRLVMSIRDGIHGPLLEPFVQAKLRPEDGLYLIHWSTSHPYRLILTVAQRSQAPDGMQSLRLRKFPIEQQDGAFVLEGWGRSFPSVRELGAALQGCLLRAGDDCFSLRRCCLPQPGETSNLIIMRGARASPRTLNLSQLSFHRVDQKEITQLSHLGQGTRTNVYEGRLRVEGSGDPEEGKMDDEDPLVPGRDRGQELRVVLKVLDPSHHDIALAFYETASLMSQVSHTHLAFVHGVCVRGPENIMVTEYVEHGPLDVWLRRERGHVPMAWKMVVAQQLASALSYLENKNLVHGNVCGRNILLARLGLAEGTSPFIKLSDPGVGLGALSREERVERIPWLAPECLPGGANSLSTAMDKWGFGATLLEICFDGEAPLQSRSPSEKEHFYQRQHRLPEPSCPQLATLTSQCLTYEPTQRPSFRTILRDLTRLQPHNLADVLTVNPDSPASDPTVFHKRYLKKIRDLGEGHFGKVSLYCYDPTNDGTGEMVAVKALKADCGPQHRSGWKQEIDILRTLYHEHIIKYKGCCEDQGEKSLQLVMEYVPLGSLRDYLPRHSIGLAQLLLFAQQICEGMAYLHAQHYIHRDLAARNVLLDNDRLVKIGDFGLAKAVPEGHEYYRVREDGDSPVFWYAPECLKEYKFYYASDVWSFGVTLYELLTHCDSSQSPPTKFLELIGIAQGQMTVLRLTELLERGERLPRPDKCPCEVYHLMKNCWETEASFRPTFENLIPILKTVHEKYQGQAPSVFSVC
T1 sequence (O60674 whole entry): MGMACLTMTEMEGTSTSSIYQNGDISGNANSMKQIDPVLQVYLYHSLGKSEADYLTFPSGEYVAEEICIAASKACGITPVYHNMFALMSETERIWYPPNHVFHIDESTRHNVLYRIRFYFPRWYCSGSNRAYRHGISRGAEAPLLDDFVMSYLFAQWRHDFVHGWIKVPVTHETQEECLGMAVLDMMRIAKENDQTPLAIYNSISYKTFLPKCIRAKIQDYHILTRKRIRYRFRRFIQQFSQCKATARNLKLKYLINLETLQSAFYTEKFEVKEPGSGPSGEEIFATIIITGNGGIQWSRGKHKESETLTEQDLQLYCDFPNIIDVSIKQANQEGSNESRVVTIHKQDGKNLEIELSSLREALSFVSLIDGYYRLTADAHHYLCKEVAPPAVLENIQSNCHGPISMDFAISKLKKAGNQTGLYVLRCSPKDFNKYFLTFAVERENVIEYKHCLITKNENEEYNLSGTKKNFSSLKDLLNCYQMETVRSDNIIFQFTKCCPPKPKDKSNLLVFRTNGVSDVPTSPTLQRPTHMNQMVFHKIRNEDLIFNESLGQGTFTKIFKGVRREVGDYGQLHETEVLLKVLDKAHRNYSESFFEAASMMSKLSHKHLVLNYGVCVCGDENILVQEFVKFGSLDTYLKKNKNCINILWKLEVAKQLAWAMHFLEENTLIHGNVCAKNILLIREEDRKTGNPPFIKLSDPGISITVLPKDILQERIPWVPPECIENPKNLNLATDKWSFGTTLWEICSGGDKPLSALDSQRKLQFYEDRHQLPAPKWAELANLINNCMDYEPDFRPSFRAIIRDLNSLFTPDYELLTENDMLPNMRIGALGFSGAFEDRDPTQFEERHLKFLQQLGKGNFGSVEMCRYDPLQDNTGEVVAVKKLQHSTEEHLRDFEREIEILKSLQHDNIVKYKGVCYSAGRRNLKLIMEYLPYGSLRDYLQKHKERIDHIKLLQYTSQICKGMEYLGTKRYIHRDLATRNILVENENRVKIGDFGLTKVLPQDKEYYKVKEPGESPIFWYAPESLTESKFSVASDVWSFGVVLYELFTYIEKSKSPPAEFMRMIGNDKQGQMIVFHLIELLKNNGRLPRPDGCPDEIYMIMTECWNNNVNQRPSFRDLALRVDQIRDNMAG

The compound `CC[C@@](C)(Nc1ccnc(-c2c[nH]c3ncccc23)n1)C(=O)NCC(F)(F)F` [DECERNOTINIB] returned a half-inhibitory concentration (IC50) in data set [1] of 0.013 µM.
As to `NCCn1c(-c2cccnc2N)nc2cc(C(N)=O)ccc21`, the IC50 in data set [2] worked out at 8.1 µM; in [3], 4.7 µM; in [4] it was 1.9 µM; in data set [5], 4.3 µM. The Ratio IC50 in the data set listed under Homo sapiens [6] was determined as 0.6; in the data set listed under Homo sapiens [7], 0.2.
On to `NCCCn1c(-c2ccccc2)nc2cc(C(N)=O)ccc21`, for which the half-maximal inhibitory concentration (IC50) in data set [2] turned out to be 11.3 µM; in data set [3], 20.5 µM; in data set [4], 1.8 µM; in data set [5], 2.7 µM. In addition, the values for the Ratio IC50 in the data set filed under Homo sapiens [6] and in the data set filed under Homo sapiens [7] were 2 and 0.2, respectively.
`CC[C@@H]1CN(C(=O)NCC(F)(F)F)C[C@@H]1c1cnc2cnc3[nH]ccc3n12`: in the data set filed under Homo sapiens [8], the Ratio IC50 came out at 74.
As to `NCCCn1c(CCN)nc2cc(C(N)=O)ccc21`, the IC50 in data set [2] worked out at 6.1 µM; in [3], 2.2 µM; in data set [4], 1.5 µM; in data set [5] it was 6.4 µM. The Ratio IC50 in the data set filed under Homo sapiens [6] came to 0.4; in the data set listed under Homo sapiens [7] it was 0.2.
For `NCCn1c(-c2ccc(O)cc2)nc2cc(C(N)=O)ccc21`, the IC50 in data set [2] was determined as 0.1 µM; in [3] it was 1.3 µM; in [4] it was 2.4 µM; in data set [5] it was 3.2 µM. The Ratio IC50 in the data set filed under Homo sapiens [6] stood at 11; in the data set filed under Homo sapiens [7] it was 20.
On to `NCCc1nc2cc(C(N)=O)ccc2n1CCN`, for which the IC50 in data set [2] came out at 0.1 µM; in [3], 2.9 µM; in [4], 1.5 µM; in [5] it was 3.1 µM. For the same compound, the Ratio IC50 in the data set listed under Homo sapiens [6] was found to be 29; in the data set listed under Homo sapiens [7], 15.
In the case of `NCCn1c(-c2ccncc2)nc2cc(C(N)=O)ccc21`, the IC50 in [2] came to 32.4 µM; in data set [3] it was 13.5 µM; in data set [4] it was 10.5 µM; in data set [5], 5.8 µM. Further, the Ratio IC50 in the data set filed under Homo sapiens [6] was found to be 0.4; in the data set filed under Homo sapiens [7], 0.3.
As for `NCCCc1nc2cc(C(N)=O)ccc2n1CCN`, the IC50 in [2] is 2.2 µM; in [3], 1.6 µM; in data set [4], 1.1 µM; in [5], 2.5 µM. The Ratio IC50 in the data set listed under Homo sapiens [6] was determined as 0.7; in the data set filed under Homo sapiens [7] it was 0.5.
As for `NCCn1c(-c2ccccc2)nc2cc(C(N)=O)ccc21`, the IC50 in data set [2] was 11.6 µM; in data set [3], 2.8 µM; in data set [4] it was 14.1 µM; in [5] it was 4.2 µM. In addition, the Ratio IC50 in the data set listed under Homo sapiens [6] is 0.2; in the data set filed under Homo sapiens [7], 1.
With `Cc1ccc(-c2nc3cc(C(N)=O)ccc3n2CCN)cc1`, the IC50 in data set [2] worked out at 3.7 µM; in data set [3], 2.6 µM; in [4], 2.3 µM; in data set [5], 3.5 µM. Further, the Ratio IC50 was found to be 0.7 in the data set filed under Homo sapiens [6] and 0.6 in the data set listed under Homo sapiens [7].
For `NCCn1c(C2CCNCC2)nc2cc(C(N)=O)ccc21`, the Papp in data set [9] was 0.1 ×10⁻⁶ cm/s. The bioavailability in data set [10] came to 0.7%. Also, the Vd in [11] was 0.5 L/kg. The compound further gave a clearance in data set [12] of 6.67 mL/min/kg. The half-life in data set [13] was 9.1 h. Moreover, the inhibition entry in data set [14] and in data set [19] was “inactive” each time. Besides, the IC50 in [2] was 0.05 µM; in data set [3], 3.15 µM; in data set [4] it was 1.26 µM; in [5], 3.7 µM; in data set [15] it was 5.7 µM; in data set [16], 437 µM. Also, the values for the half-maximal inhibitory concentration (IC50) in [17] and in data set [18] were 232 µM and 759 µM, respectively. Also, the Ratio IC50 in the data set filed under Homo sapiens [6] came to 63; in the data set filed under Homo sapiens [7] it was 25.
For `NCCn1c(-c2ccc(O)cc2O)nc2cc(C(N)=O)ccc21`, the 50% inhibitory concentration (IC50) amounted to 3.1 µM in data set [2], 2.5 µM in [3], 2.9 µM in data set [4] and 3.7 µM in [5]. In addition, the figures for the Ratio IC50 in the data set filed under Homo sapiens [6] and in the data set listed under Homo sapiens [7] were 0.8 and 0.9, respectively.
Consider `NCCn1c(-c2ccc(C(F)(F)F)cc2)nc2cc(C(N)=O)ccc21`, for which the IC50 in data set [2] came to 9.3 µM; in data set [3] it was 4.8 µM; in data set [4], 2.1 µM; in data set [5], 3.2 µM. The Ratio IC50 in the data set filed under Homo sapiens [6] turned out to be 0.5; in the data set listed under Homo sapiens [7], 0.2.
Take `NCCn1c(-c2cncnc2)nc2cc(C(N)=O)ccc21`: the concentration for half-maximal inhibition (IC50) in data set [2] was found to be 3.4 µM; in [3], 1.6 µM; in data set [4], 2.5 µM; in data set [5], 2.8 µM. The Ratio IC50 stood at 0.5 in the data set filed under Homo sapiens [6] and 0.7 in the data set listed under Homo sapiens [7].
As to `N#Cc1ccc(-c2nc3cc(C(N)=O)ccc3n2CCN)cc1`, the 50% inhibitory concentration (IC50) in [2] was 2.9 µM; in [3], 2.6 µM; in data set [4] it was 1.9 µM; in [5], 2.5 µM. For the same compound, the Ratio IC50 in the data set listed under Homo sapiens [6] is 0.9; in the data set filed under Homo sapiens [7], 0.7.
On to `NCCn1c(C2CCCCC2)nc2cc(C(N)=O)ccc21`, for which the 50% inhibitory concentration (IC50) is 4.3 µM in data set [2], 4.1 µM in data set [3], 2.5 µM in data set [4] and 3.3 µM in [5]. The Ratio IC50 in the data set listed under Homo sapiens [6] is 1; in the data set filed under Homo sapiens [7], 0.6.
Take `CC(C)c1ccc(-c2nc3cc(C(N)=O)ccc3n2CCN)cc1`: the IC50 came out at 3.1 µM in data set [2], 5.9 µM in [3], 1.9 µM in data set [4] and 2.7 µM in [5]. For the same compound, the Ratio IC50 was found to be 2 in the data set listed under Homo sapiens [6] and 0.6 in the data set listed under Homo sapiens [7].

For orientation: IC50 means the midpoint of a concentration-inhibition curve. A high value points to weaker potency in that assay. Usually bioavailability stands for the share of a dose that reaches the circulation, judged against a reference dose that is usually intravenous. The low end stands for poor availability, the high end for good availability. By clearance is commonly meant the volume of plasma or blood freed of the substance per unit of time. One may read the half-life as the time needed for the level to fall by half in the phase considered. Read a high half-life as slow loss.
